The values that follow come from ChEMBL document CHEMBL1938303, “Novel biologically active nitro and amino substituted benzimidazo[1,2-a]quinolines” (Bioorg Med Chem, 2011).

One data set concerns SW-620. The experiment in a line: Antitumor activity against human SW620 cells assessed as growth inhibition after 72 hrs by MTT assay. Format: functional, cell-based. A digest of the protocol:
(§1)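 MCF-7, SW 620, HCT 116 and H 460 were grown as monolayers in DMEM, and MOLT-4 in suspension in RPMI, all with 10% FBS, 2 mM L-glutamine and penicillin/streptomycin at 37 °C in 5% CO2. Cells were seeded at 1×10^4 to 3×10^4 cells/mL on day 0. Compounds were added in ten-fold dilutions (10^-8 to 10^-4 M) for 72 h, then read by MTT at 570 nm. IC50 came from linear regression of percentage growth. Quadruplicate, at least two experiments.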
(Formazan colour is commonly taken as a measure of viable cells.)

The subject of data set [1] is NCI-H460. The experiment in a line: Antitumor activity against human H460 cells assessed as growth inhibition after 72 hrs by MTT assay. The format is functional, cell-based. A digest of the protocol: as §1
The next data set relates to MOLT-4. Briefly: Antitumor activity against human MOLT4 cells assessed as growth inhibition after 72 hrs by MTT assay. Format: functional, cell-based. A digest of the protocol: as §1
For data set [2], the system named is HCT-116. Briefly: Antitumor activity against human HCT116 cells assessed as growth inhibition after 72 hrs by MTT assay. The format is functional, cell-based. A digest of the protocol: as §1
A further data set deals with MCF7. The experiment in a line: Antitumor activity against human MCF7 cells assessed as growth inhibition after 72 hrs by MTT assay. Format: functional, cell-based. Particulars: MCF7, 72 h. A digest of the protocol:
as §1

The nature of data set [3]: Aqueous solubility of the compound. Format: physicochemical. The following applies: buffer.
Data set [4] relates to HCT-116. The experiment in a line: Cell cycle arrest in human HCT116 cells assessed as accumulation at G2/M phase at 5 uM after 24 hrs by flow cytometric analysis (reference value: 21 %). Format: functional.
The subject of data set [5] is HCT-116. Briefly: Cell cycle arrest in human HCT116 cells assessed as accumulation at Sub G0/G1 phase at 5 uM after 24 hrs by flow cytometric analysis (reference value: 3 %). The format is functional. A general note: In flow cytometry, cells or beads pass a laser one at a time.
In data set [6] the test system is HCT-116. Briefly: Cell cycle arrest in human HCT116 cells assessed as accumulation at G0/G1 phase at 5 uM after 24 hrs by flow cytometric analysis (reference value: 40 %). The format is functional.
Data set [7] relates to HCT-116. Briefly: Cell cycle arrest in human HCT116 cells assessed as accumulation at S phase at 5 uM after 48 hrs by flow cytometric analysis (reference value: 35 %). The format is functional.
The subject of data set [8] is HCT-116. The experiment in a line: Cell cycle arrest in human HCT116 cells assessed as accumulation at G2/M phase at 5 uM after 48 hrs by flow cytometric analysis (reference value: 25 %). Format: functional.
Data set [9] relates to HCT-116. Briefly: Cell cycle arrest in human HCT116 cells assessed as accumulation at S phase at 5 uM after 24 hrs by flow cytometric analysis (reference value: 39 %). The format is functional.
Data set [10] deals with HCT-116. Briefly: Cell cycle arrest in human HCT116 cells assessed as accumulation at Sub G0/G1 phase at 5 uM after 48 hrs by flow cytometric analysis (reference value: 1 %). Format: functional.
Data set [11] has as its system HCT-116. Briefly: Cell cycle arrest in human HCT116 cells assessed as accumulation at G0/G1 phase at 5 uM after 48 hrs by flow cytometric analysis (reference value: 40 %). The format is functional.
Data set [12] concerns Nucleic Acid. The experiment in a line: Binding affinity to calf thymus DNA assessed as binding constant at pH 7 by fluorescence quenching assay. Format: nucleic-acid assay. Particulars: Bos taurus. A digest of the protocol:
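Calf thymus DNA in sodium cacodylate buffer (I = 0.05 mol dm⁻³, pH 7.0) was sonicated and filtered, with concentration taken as phosphate. Portions of DNA were added to the buffered compound, keeping absorbance below 0.05 at the excitation wavelength and DMSO below 1%. Emission was recorded from 350 to 600 nm. Ks came from non-linear Scatchard fitting, recalculated at fixed n = 0.2.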

Data set [13] deals with Nucleic Acid. Briefly: Binding affinity to calf thymus DNA assessed as intercalation measuring viscosity index at compound to DNA molar ratio of 0.2 at pH 7 by viscometry method. Format: nucleic-acid assay. The following applies: Bos taurus.
Data set [14] can be described thus: Drug uptake in human H460 cell cytoplasm at 100 uM after 2 hrs by fluorescence microscopy. Format: ADME, cell-based. The following applies: h460, 2 h. The procedure, abridged:
(§2)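 H 460 cells were grown on cover slips (100,000 cells/well) in DMEM at 37 °C for 24 h. They were then exposed to 100 µM compound for 120 min, rinsed twice with PBS, and examined immediately for intrinsic compound fluorescence under a fluorescence microscope.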

Data set [15] in a line: Drug uptake in human H460 cell nucleus at 100 uM after 2 hrs by fluorescence microscopy. The format is ADME, cell-based. The following applies: h460, 2 h. The procedure, abridged:
as §2

Data set [16] is described as follows: Drug uptake in human H460 cell cytoplasm at 100 uM after 24 hrs by fluorescence microscopy. Format: ADME, cell-based. The following applies: h460, 24 h.
For data set [17], the system named is NCI-H460. Briefly: Drug uptake in human H460 cells assessed as colocalization with endoplasmic reticulum at 100 uM after 2 hrs by fluorescence microscopy. The format is ADME, cell-based. Particulars: nci-h460, 2 h.
Data set [18] relates to Nucleic Acid. The experiment in a line: Binding affinity to calf thymus DNA by CD-Spectroscopy. The format is nucleic-acid assay. The following applies: Bos taurus.
In data set [19] the test system is Nucleic Acid. Briefly: Binding affinity to calf thymus DNA assessed as change in melting temperature at compound to DNA molar ratio of 0.1 at pH 7 by thermal denaturation assay. Particulars: Bos taurus. The format is nucleic-acid assay. A digest of the protocol:
(§3)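 Absorbance of ct-DNA alone or with compound at 260 nm was recorded against temperature in sodium cacodylate buffer (I = 0.05 mol dm⁻³, pH 7.0). r = [compound]/[polynucleotide]. Ligand absorbance was subtracted and curves were normalised. Tm was the transition midpoint, taken from the first-derivative maximum or by tangent method. ΔTm = Tm(complex) − Tm(free DNA), averaged over at least two runs, ±0.5 °C.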

Data set [20] relates to Nucleic Acid. The experiment in a line: Binding affinity to calf thymus DNA assessed as change in melting temperature at compound to DNA molar ratio of 0.3 at pH 7 by thermal denaturation assay. The format is nucleic-acid assay. Particulars: Bos taurus. The procedure, abridged:
as §3

For data set [21], the system named is Nucleic Acid. The experiment in a line: Binding affinity to calf thymus DNA assessed as binding constant at pH 7 by UV-visible spectrophotometry. Format: nucleic-acid assay. Particulars: Bos taurus. The procedure, abridged:
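Sonicated, filtered ct-DNA was quantified as phosphate. It was added in portions to the compound solution in sodium cacodylate buffer (I = 0.05 mol dm⁻³, pH 7.0), and absorbance changes were followed. Ks came from non-linear least-squares fitting to the Scatchard equation, with Ks recalculated for a fixed n of 0.2.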

In data set [22] the test system is Nucleic Acid. Briefly: Binding affinity to calf thymus DNA assessed as change in melting temperature at compound to DNA molar ratio of 0.2 at pH 7 by thermal denaturation assay. Format: nucleic-acid assay. Particulars: Bos taurus. The procedure, abridged: as §3

SMILES strings stand for the structures. Active and inactive are the calls of the source. The calls are words filed in the database; no cut-off is given here.

Broadly, the IC50 is the midpoint of a concentration-inhibition curve. For orientation: ΔTm means the shift of the melting midpoint relative to a reference.

Consider `O=[N+]([O-])c1ccc2c(ccc3nc4ccccc4n32)c1`, for which the IC50 with SW-620 (Homo sapiens, SW-620, 72 h) is 6 µM; in the data set with NCI-H460 [1] (Homo sapiens, NCI-H460, 72 h) it was 8 µM; with MOLT-4 (Homo sapiens, MOLT-4, 72 h), 3 µM; in the data set on HCT-116 [2] (Homo sapiens, HCT-116, 72 h), 6 µM; with MCF7, 4 µM.
Consider `N#Cc1cc2cc(N)ccc2n2c1nc1ccccc12` [listing 1 of 2 here], for which the solubility result in [3] is recorded as “Insoluble”. The Activity is reported as 18% in the data set on HCT-116 [4]; 6% in the data set on HCT-116 [5]; 62% in the data set with HCT-116 [6]; 25% in the data set on HCT-116 [7]; 28% with HCT-116 [8]; 20% with HCT-116 [9]. In addition, the Activity in the data set with HCT-116 [10] was determined as 3%; with HCT-116 [11], 47%. The IC50 with SW-620 (sw-620) was 4 µM; in the data set with NCI-H460 [1] (nci-h460), 3 µM; in the data set with MOLT-4 (molt-4) it was 6 µM; in the data set on HCT-116 [2] (hct-116), 4 µM.
Take `CC[n+]1c(-c2ccccc2)c2cc(N)ccc2c2ccc(N)cc21`: the log Ks with Nucleic Acid [12] is 6. Further, the result with Nucleic Acid [13] was Active.
Regarding `Cl.N#Cc1cc2cc(N)ccc2n2c1nc1ccccc12`, the Activity was 25% with HCT-116 [4]; 4% in the data set with HCT-116 [5]; 55% in the data set with HCT-116 [6]; 31% with HCT-116 [7]; 24% with HCT-116 [8]; 20% with HCT-116 [9]. Further, the Activity in the data set on HCT-116 [10] is recorded as 4%; with HCT-116 [11], 45%. The Drug uptake entry in data set [14] is given as “Active”; in data set [15], “Not Active”; in [16], “Active”; with NCI-H460 [17], “Active”. The 50% inhibitory concentration (IC50) came out at 6 µM with SW-620 (Homo sapiens, SW-620, 72 h); 2 µM in the data set with NCI-H460 [1] (Homo sapiens, NCI-H460, 72 h); 2 µM in the data set on MOLT-4 (molt-4); 3 µM in the data set with HCT-116 [2] (Homo sapiens, HCT-116, 72 h); 4 µM with MCF7.
Turning to `O=[N+]([O-])c1ccc(Cl)c(/C=C/c2nc3ccccc3[nH]2)c1`, the 50% inhibitory concentration (IC50) in the data set with SW-620 (Homo sapiens, SW-620, 72 h) is 28 µM; in the data set with NCI-H460 [1] (Homo sapiens, NCI-H460, 72 h), > 100 µM; with MOLT-4 (Homo sapiens, MOLT-4, 72 h) it was > 100 µM; in the data set on HCT-116 [2] (Homo sapiens, HCT-116, 72 h), 4 µM; in the data set on MCF7, 32 µM.
With `N#Cc1cc2cc(N)ccc2n2c1nc1ccccc12` [listing 2 of 2 here], in the data set with Nucleic Acid [18], the result was Active. Further, the figures for the log Ks in the data set on Nucleic Acid [12] and in the data set with Nucleic Acid [21] were 5.5 and 5.1, respectively. Also, the values for the shift in melting temperature (ΔTm) with Nucleic Acid [19], in the data set on Nucleic Acid [20] and in the data set with Nucleic Acid [22] were 0.9 °C, 0.2 °C and 1.9 °C, respectively.
